Data from ChEMBL document CHEMBL5252510, “A Novel Potent Oral Series of VEGFR2 Inhibitors Abrogate Tumor Growth by Inhibiting Angiogenesis” (J Med Chem, 2016).
Values belong to the molecule of their own block, whether it stands above or below them. Activity calls are given as the source filed them. The calls are words filed in the database; no cut-off is given here.

Experiments:
[1] = Tmax in OFA rat at 25 mg/kg, po measured upto 24 hrs by HPLC/UV analysis; type: ADME, organism-based; conditions: in vivo
Method in brief: (§1)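 Female OFA rats, femoral artery/vein catheterized and recovered 96 h. Oral gavage of a micronized suspension in 0.5 % carboxymethyl cellulose at 25 or 3 mg/kg. Bioavailability taken against femoral-vein iv dosing. Plasma sampled 5 min–24 h (9 time points).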

[2] = Oral bioavailability in OFA rat at 25 mg/kg measured upto 24 hrs by HPLC/UV analysis; type: ADME, organism-based; conditions: in vivo; method in brief: as §1
[3] = molecular target: RAF proto-oncogene serine/threonine-protein kinase (Homo sapiens) (UniProt P04049); test: Inhibition of human recombinant GST-fused cRAF expressed in baculovirus expression system using poly-Glu-Tyr (4:1) as substrate measured after 10 mins in presence of gamma-[33P]-ATP by scintillation counting analysis
Chain of RAF proto-oncogene serine/threonine-protein kinase (Homo sapiens) (P04049 whole entry, the tested form may be a part): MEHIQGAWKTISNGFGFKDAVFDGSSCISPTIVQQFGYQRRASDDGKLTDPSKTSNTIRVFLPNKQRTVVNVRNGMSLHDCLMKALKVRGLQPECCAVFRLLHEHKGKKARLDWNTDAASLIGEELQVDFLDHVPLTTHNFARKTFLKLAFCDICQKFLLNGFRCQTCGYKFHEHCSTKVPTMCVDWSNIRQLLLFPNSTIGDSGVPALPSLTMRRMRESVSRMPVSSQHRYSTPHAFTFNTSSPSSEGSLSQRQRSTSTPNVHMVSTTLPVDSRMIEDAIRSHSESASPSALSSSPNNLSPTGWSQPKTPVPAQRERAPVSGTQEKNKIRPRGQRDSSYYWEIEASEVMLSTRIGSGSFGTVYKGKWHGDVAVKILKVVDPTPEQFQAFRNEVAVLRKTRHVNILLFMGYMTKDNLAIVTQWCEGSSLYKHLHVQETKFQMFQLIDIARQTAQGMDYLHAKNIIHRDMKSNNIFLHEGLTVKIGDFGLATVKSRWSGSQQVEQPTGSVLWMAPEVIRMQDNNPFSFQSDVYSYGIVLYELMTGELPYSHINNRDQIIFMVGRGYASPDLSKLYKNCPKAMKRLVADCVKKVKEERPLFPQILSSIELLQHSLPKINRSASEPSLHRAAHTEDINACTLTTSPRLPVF
Method in brief: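 GST-fused kinase domains were expressed in baculovirus and purified on glutathione-Sepharose. 10 min at ambient temperature, stopped with EDTA. Filter binding and scintillation counting. IC50 by linear regression of percent inhibition.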

[4] = Half-life in OFA rat at 2.5 mg/kg, iv measured upto 24 hrs by HPLC/UV analysis; type: ADME, organism-based; conditions: in vivo
Method in brief: (§2)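 Catheters were placed in the femoral artery and vein of female OFA rats, followed by 96 h recovery. IV doses went into the femoral vein: 2.5 mg/kg in ethanol/dimethylisosorbide/PEG400/5 % glucose (10/15/35/40), or 1 mg/kg in NMP/PEG200 (30:70). Plasma samples at 5, 15, 30 min and 1, 2, 4, 6, 8, 24 h. Parameters reported over 24 h. n=2–4.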

[5] = Clearance in OFA rat at 2.5 mg/kg, iv measured upto 24 hrs by HPLC/UV analysis; type: ADME, organism-based; conditions: in vivo; method in brief: as §2
Mus musculus [6] = species: Mus musculus; test: Antiangiogenic activity in C57BL/6jNpa mouse harbouring mouse B16-BL6 cells assessed as reduction in K-trans level measured after 3 days by DCE-MRI assay relative to control; type: functional; parameters: scale not given: the % may be the effect or the level left; conditions: time 3 day
Method in brief: (§3)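 C57BL/6JNpa mice bearing B16/BL6 cervical lymph-node metastases, at least 8 per group, anaesthetized and given contrast agent; DCE-MRI Ktrans and iAUEC (permeability) and Vp (plasma volume) measured before and again after daily treatment; change per mouse recorded, mean ± SEM, one-way ANOVA with Holm-Sidak comparisons versus vehicle.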

[7] = Antitumor activity against rat BN472 cell implanted in Brown-Norway rat assessed as T/C ratio at 1 mg/kg, po administered once every 2 days measured upto 14 days; type: functional; conditions: time <= 14 day
Method in brief: (§4)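 Female Brown-Norway rats (160-180 g) given 3 mm³ BN472 tumor fragments in mammary fat pads; at about 200 mm², randomized into groups of 7-8 and dosed orally with compound or PEG300 vehicle over 14 days; tumor growth followed, T/C computed; significance by 2-way RM-ANOVA.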

[8] = Antitumor activity against rat BN472 cell implanted in Brown-Norway rat assessed as T/C ratio at 3 mg/kg, po qd measured upto 14 days; type: functional; conditions: time <= 14 day; method in brief: as §4
Mus musculus [9] = species: Mus musculus; test: Antiangiogenic activity in C57BL/6jNpa mouse harbouring mouse B16-BL6 cells assessed as reduction in tumor plasma volume by measuring T/C ratio measured after 3 days by DCE-MRI assay; type: functional; conditions: time 3 day; method in brief: as §3
Mus musculus [10] = species: Mus musculus; test: Antiangiogenic activity in C57BL/6jNpa mouse harbouring mouse B16-BL6 cells assessed as reduction in iAUEC level measured after 3 days by DCE-MRI assay relative to control; type: functional; parameters: scale not given: the % may be the effect or the level left; conditions: time 3 day; method in brief: as §3
Mus musculus [11] = species: Mus musculus; test: Antiangiogenic activity in C57BL/6jNpa mouse harbouring mouse B16-BL6 cells assessed as reduction in iAUEC level by measuring T/C ratio measured after 3 days by DCE-MRI assay; type: functional; conditions: time 3 day; method in brief: as §3
BN472 cell = test: Antitumor activity against rat BN472 cell implanted in Brown-Norway rat assessed as reduction in cell growth at 3 mg/kg, po qd measured upto 14 days by Ki67 staining based microscopic analysis; type: functional, organism-based; conditions: time <= 14.0 day
Method in brief: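 BN472-bearing Brown-Norway rats dosed orally; Hoechst dye i.v. shortly before sacrifice to mark perfused vessels; tumors cryosectioned at 10 micron, blocked in 10 % goat serum/0.1 % Triton X-100, stained with rabbit anti-Ki67 (1:200) or anti-caspase 3 (1:10) and fluorescent secondary antibodies; fluorescence microscopy.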

Mus musculus [12] = species: Mus musculus; test: Antiangiogenic activity in C57BL/6jNpa mouse harbouring mouse B16-BL6 cells assessed as reduction in K-trans level by measuring T/C ratio measured after 3 days by DCE-MRI assay; type: functional; conditions: time 3 day; method in brief: as §3
B16-BL6 [13] = test: Antitumor activity against mouse B16-BL6 cells implanted in C57BL/6jNpa mouse assessed as primary tumor growth inhibition at 3 mg/kg, po qd administered every 2 days started on day 7 post implantation measured after 21 days; type: functional, organism-based; conditions: time 7-21 day
Method in brief: (§5)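 Female C57BL/6JNpa mice, 50000 B16/BL6 cells intradermally in both ear pinnae; primary tumor area (mm²) imaged days 7, 14, 21; randomized day 7 into groups of 5-6, oral dosing in PEG200 or PEG300 vehicle daily (or every 2 days) for 14 days; day 21 cervical lymph nodes weighed, metastasis lysates assayed for TIE-2 by ELISA; T/C ratios.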

B16-BL6 [14] = test: Antitumor activity against mouse B16-BL6 cells implanted in C57BL/6jNpa mouse assessed as metastatic tumor growth inhibition at 3 mg/kg, po qd administered once every 2 days started on day 7 post implantation measured after 21 days relative to control; type: functional, organism-based; conditions: time 7-21 day; method in brief: as §5
Mus musculus [15] = species: Mus musculus; test: Antiangiogenic activity in C57BL/6jNpa mouse harbouring mouse B16-BL6 cells assessed as reduction in tumor plasma volume measured after 3 days by DCE-MRI assay relative to control; type: functional; parameters: scale not given: the % may be the effect or the level left; conditions: time 3 day; method in brief: as §3
[16] = Volume of distribution at steady state in OFA rat at 1 mg/kg, iv measured upto 24 hrs by HPLC/UV analysis; type: ADME, organism-based; conditions: in vivo, read-out: Vdss
Method in brief: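 Female OFA rats with femoral artery and vein catheters, 96 h recovery. IV into femoral vein: 2.5 mg/kg in ethanol/dimethylisosorbide/PEG400/D5W (10/15/35/40) or 1 mg/kg in NMP/PEG200 (30:70). Plasma sampled at 5, 15, 30 min, 1, 2, 4, 6, 8, 24 h; drug measured by HPLC (UV or MS-MS stated); parameters dose normalized, n=2-4.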

[17] = Half life in OFA rat at 3 mg/kg, po measured upto 24 hrs by HPLC/UV analysis; type: ADME, organism-based; conditions: in vivo; method in brief: as §1
B16-BL6 [18] = test: Antitumor activity against mouse B16-BL6 cells implanted in C57BL/6jNpa mouse assessed as primary tumor growth inhibition by measuring T/C ratio at 1 mg/kg, po qd started on day 7 post implantation measured after 21 days; conditions: time 7-21 day
[19] = Tmax in OFA rat at 3 mg/kg, po measured upto 24 hrs by HPLC/UV analysis; type: ADME, organism-based; conditions: in vivo; method in brief: as §1
[20] = Half-life in OFA rat at 1 mg/kg, iv measured upto 24 hrs by HPLC/UV analysis; type: ADME, organism-based; conditions: in vivo; method in brief: as §2
[21] = Oral bioavailability in OFA rat at 3 mg/kg measured upto 24 hrs by HPLC/UV analysis; type: ADME, organism-based; conditions: in vivo; method in brief: as §1
[22] = Dose normalized AUC(0 to infinity) in OFA rat at 3 mg/kg, po measured upto 24 hrs by HPLC/UV analysis; type: ADME, organism-based; conditions: in vivo; method in brief: as §1

Tmax [1]: 2 h
bioavailability [2]: 35%
inhibition [3]: Active
half-life [4]: 2 h
clearance [5]: 11 mL/min/kg
Structure (SMILES): Nc1nccc(Oc2ccc3c(C(=O)Nc4cccc(C(F)(F)F)c4)cccc3c2)n1

Structure (SMILES): Nc1nccc(Oc2ccc3c(C(=O)Nc4ccc(F)c(C(F)(F)F)c4)cccc3c2)n1
Activity (Mus musculus [6]): 61%
T/C [7]: 0.176
T/C [8]: 0.056
T/C (Mus musculus [9]): 0.36
Activity (Mus musculus [10]): 65%
T/C (Mus musculus [11]): 0.34
Activity (BN472 cell): Active
T/C (Mus musculus [12]): 0.39
Activity (B16-BL6 [13]): Active
Activity (B16-BL6 [14]): Active
Activity (Mus musculus [15]): 65%

Vd [16]: 0.63 L/kg
half-life [17]: 4.1 h
Tmax [19]: 2 h
half-life [20]: 2.5 h
bioavailability [21]: 46%
AUC/dose [22]: 13.2 µmol·h/L
Structure (SMILES): O=C(Nc1cccc(C(F)(F)F)c1)c1cccc2cc(Oc3cc(CO)ncn3)ccc12 [BFH-772]
T/C (B16-BL6 [18]): 0.73
